Test results published in ChEMBL document CHEMBL1147446, “Antagonists of human CCR5 receptor containing 4-(pyrazolyl)piperidine side chains. Part 3: SAR studies on the benzylpyrazole segment” (Bioorg Med Chem Lett, 2004).

Legend:
[1] = target: C-C chemokine receptor type 5 (Homo sapiens, UniProt P51681); experiment: Inhibitory concentration for displacement of [125I]-MIP-1 alpha from recombinant human CC chemokine receptor 5 (CCR5) expressed in CHO cell; assay type: cell-based
How it was run: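 Competitive binding to CCR5 on CHO cell membranes, read as displacement of [125I]-labeled MIP-1α. IC50 values are means of triplicate determinations. Standard errors were normally <15% within an assay. Assay-to-assay variation was within ±2-fold, judged from a standard compound.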

[2] = tested on: HeLa; experiment: Antiviral activities in a cell culture HIV-1 infectivity inhibition assay using HeLa cells; assay type: functional; settings: Homo sapiens
[3] = tested on: HeLa; experiment: Antiviral activities in a cell culture HIV-1 infectivity inhibition assay using HeLa cells plus 50% normal human serum; assay type: functional

Chain of C-C chemokine receptor type 5 (P51681 whole entry): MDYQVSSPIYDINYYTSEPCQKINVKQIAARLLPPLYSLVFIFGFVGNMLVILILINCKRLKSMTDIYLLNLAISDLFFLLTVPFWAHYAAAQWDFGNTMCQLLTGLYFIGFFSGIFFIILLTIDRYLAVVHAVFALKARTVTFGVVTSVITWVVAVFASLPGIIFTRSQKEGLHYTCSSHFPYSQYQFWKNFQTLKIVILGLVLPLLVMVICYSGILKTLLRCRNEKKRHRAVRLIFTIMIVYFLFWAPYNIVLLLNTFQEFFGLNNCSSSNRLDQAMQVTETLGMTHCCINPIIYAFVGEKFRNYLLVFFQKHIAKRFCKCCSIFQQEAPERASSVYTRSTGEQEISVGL

IC50 [1] [nM]	IC90 [2] [nM]	Compound	IC90 [3] [nM]
0.4	3.7	CCn1nc(Cc2ccc(Oc3ccccc3)cc2)cc1C1CCN(C[C@H]2CN([C@@H](C(=O)O)C(C)(C)C)C[C@@H]2c2cccc(F)c2)CC1	300
0.7	1.2	CCCOc1ccc(Cc2cc(C3CCN(C[C@H]4CN([C@@H](C(=O)O)C5CCCCC5)C[C@@H]4c4cccc(F)c4)CC3)n(CC)n2)cc1	100
0.6	0.4	CCn1nc(Cc2ccc(C(C)C)cc2)cc1C1CCN(C[C@H]2CN([C@@H](C(=O)O)C(C)(C)C)C[C@@H]2c2cccc(F)c2)CC1	33
1.3	0.4	CCn1nc(Cc2ccc(OC)cc2)cc1C1CCN(C[C@H]2CN([C@@H](C(=O)O)C(C)C)C[C@@H]2c2cccc(F)c2)CC1	100
1.5	< 0.14	CCn1nc(Cc2ccc(OC)cc2)cc1C1CCN(C[C@H]2CN([C@@H](C(=O)O)C(C)(C)C)C[C@@H]2c2cccc(F)c2)CC1	33
0.7	< 0.14	CCOc1ccc(Cc2cc(C3CCN(C[C@H]4CN([C@@H](C(=O)O)C(C)(C)C)C[C@@H]4c4cccc(F)c4)CC3)n(CC)n2)cc1F	11
0.6	1.2	CC[C@@H](C)[C@H](C(=O)O)N1C[C@H](CN2CCC(c3cc(Cc4ccc(OC(F)(F)F)cc4)nn3CC)CC2)[C@@H](c2cccc(F)c2)C1	100
0.4	< 0.14	CCOc1ccc(Cc2cc(C3CCN(C[C@H]4CN([C@@H](C(=O)O)C(C)C)C[C@@H]4c4cccc(F)c4)CC3)n(CC)n2)cc1F	100
0.5	1.2	CC[C@@H](C)[C@H](C(=O)O)N1C[C@H](CN2CCC(c3cc(Cc4ccc(-c5ccccc5)cc4)nn3CC)CC2)[C@@H](c2cccc(F)c2)C1	300
0.8	0.4	CCCCOc1ccc(Cc2cc(C3CCN(C[C@H]4CN([C@@H](C(=O)O)C5CCCCC5)C[C@@H]4c4cccc(F)c4)CC3)n(CC)n2)cc1	33
0.9	0.4	CCn1nc(Cc2ccc(Cl)cc2)cc1C1CCN(C[C@H]2CN([C@@H](C(=O)O)C3CCCCC3)C[C@@H]2c2cccc(F)c2)CC1	100
1.4	0.4	CC[C@H](C)[C@H](C(=O)O)N1C[C@H](CN2CCC(c3cc(Cc4ccc(O)cc4)nn3CC)CC2)[C@@H](c2cccc(F)c2)C1	11
0.8	3.7	CCCCOc1ccc(Cc2cc(C3CCN(C[C@H]4CN([C@@H](C(=O)O)[C@H](C)CC)C[C@@H]4c4cccc(F)c4)CC3)n(CC)n2)cc1	100
3.1	1.2	CCn1nc(Cc2ccc(C#N)cc2)cc1C1CCN(C[C@H]2CN([C@@H](C(=O)O)C(C)C)C[C@@H]2c2cccc(F)c2)CC1	100
1.2	1.2	CCCOc1ccc(Cc2cc(C3CCN(C[C@H]4CN([C@@H](C(=O)O)[C@H](C)CC)C[C@@H]4c4cccc(F)c4)CC3)n(CC)n2)cc1	300
0.8	< 0.14	CC[C@H](C)[C@H](C(=O)O)N1C[C@H](CN2CCC(c3cc(Cc4ccc(OC(C)C)cc4)nn3CC)CC2)[C@@H](c2cccc(F)c2)C1	33
0.7	3.7	CC[C@H](C)[C@H](C(=O)O)N1C[C@H](CN2CCC(c3cc(Cc4ccc(OCc5ccccc5)cc4)nn3CC)CC2)[C@@H](c2cccc(F)c2)C1	300
13.1	11	CCn1nc(Cc2cccnc2)cc1C1CCN(C[C@H]2CN([C@@H](C(=O)O)C(C)C)C[C@@H]2c2cccc(F)c2)CC1	300

IC50 [1] [nM]	IC90 [2] [nM]	Compound	IC90 [3] [nM]
1	< 0.14	CCn1nc(Cc2cccc(C#N)c2)cc1C1CCN(C[C@H]2CN([C@@H](C(=O)O)C(C)(C)C)C[C@@H]2c2cccc(F)c2)CC1	11
0.8	< 0.14	CCn1nc(Cc2ccc(OC(C)(C)C)cc2)cc1C1CCN(C[C@H]2CN([C@@H](C(=O)O)C(C)C)C[C@@H]2c2cccc(F)c2)CC1	100
0.5	11	CCCCOc1ccc(Cc2cc(C3CCN(C[C@H]4CN([C@@H](C(=O)O)C(C)C)C[C@@H]4c4cccc(F)c4)CC3)n(CC)n2)cc1	300
0.5	3.7	CC[C@@H](C)[C@H](C(=O)O)N1C[C@H](CN2CCC(c3cc(Cc4ccc(Oc5ccccc5)cc4)nn3CC)CC2)[C@@H](c2cccc(F)c2)C1	300
1.1	3.7	CCn1nc(CC2CCCCC2)cc1C1CCN(C[C@H]2CN([C@@H](C(=O)O)C(C)(C)C)C[C@@H]2c2cccc(F)c2)CC1	300
0.7	< 0.14	CCOc1ccc(Cc2cc(C3CCN(C[C@H]4CN([C@@H](C(=O)O)[C@@H](C)CC)C[C@@H]4c4cccc(F)c4)CC3)n(CC)n2)cc1F	11
1.2	< 0.14	CC[C@H](C)[C@H](C(=O)O)N1C[C@H](CN2CCC(c3cc(Cc4cccc(OC)c4)nn3CC)CC2)[C@@H](c2cccc(F)c2)C1	100
0.4	< 0.14	CCOc1ccc(Cc2cc(C3CCN(C[C@H]4CN([C@@H](C(=O)O)[C@H](C)CC)C[C@@H]4c4cccc(F)c4)CC3)n(CC)n2)cc1F	33
0.8	3.7	CCn1nc(Cc2ccc(OC(F)(F)F)cc2)cc1C1CCN(C[C@H]2CN([C@@H](C(=O)O)C(C)C)C[C@@H]2c2cccc(F)c2)CC1	300
0.4	< 0.14	CCOc1cccc(Cc2cc(C3CCN(C[C@H]4CN([C@@H](C(=O)O)C(C)(C)C)C[C@@H]4c4cccc(F)c4)CC3)n(CC)n2)c1	100
0.9	< 0.14	CCn1nc(Cc2cc(F)cc(F)c2)cc1C1CCN(C[C@H]2CN([C@@H](C(=O)O)C3CCCCC3)C[C@@H]2c2cccc(F)c2)CC1	11
0.9	0.4	CC[C@@H](C)[C@H](C(=O)O)N1C[C@H](CN2CCC(c3cc(Cc4ccccc4)nn3CC)CC2)[C@@H](c2cccc(F)c2)C1	300
0.8	0.4	CCCOc1ccc(Cc2cc(C3CCN(C[C@H]4CN([C@@H](C(=O)O)C(C)(C)C)C[C@@H]4c4cccc(F)c4)CC3)n(CC)n2)cc1	300
0.5	0.4	CC[C@@H](C)[C@H](C(=O)O)N1C[C@H](CN2CCC(c3cc(Cc4ccc(C(F)(F)F)cc4)nn3CC)CC2)[C@@H](c2cccc(F)c2)C1	100
0.6	< 0.14	CC[C@@H](C)[C@H](C(=O)O)N1C[C@H](CN2CCC(c3cc(Cc4ccc(OC(F)F)cc4)nn3CC)CC2)[C@@H](c2cccc(F)c2)C1	11
–	–	CCn1nc(Cc2ccccc2)cc1C1CCN(C[C@H]2CN([C@@H](C(=O)O)C3CCCCC3)C[C@@H]2c2cccc(F)c2)CC1	100
1.1	33	CCn1nc(Cc2ccc(F)cc2)cc1C1CCN(C[C@H]2CN([C@@H](C(=O)O)C3CCCCC3)C[C@@H]2c2cccc(F)c2)CC1	–
